The target in one data set is Gamma-secretase. Briefly: Inhibition of gamma secretase assessed as reduction of amyloid beta level in H4 cells. It is filed as cell-based, Homo sapiens. The gist of the method:
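H4 cells; Aβ40 lowering measured in a cell-based assay; IC50 values are means of two experiments, 16 data points each, intra-assay variance <10%.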

The nature of data set [1]: Drug level in Tg2576 mouse plasma at 30 umol/kg, po after 3 hrs. To be noted: read-out: Drug uptake. The format is ADME, organism-based. The gist of the method:
(§1)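 Tg2576 mice, single oral dose of 30 µmol/kg; brain and plasma sampled 3 h after dosing for Aβ (% inhibition) and compound levels; n = 7-10; means ± SEM.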

Data set [2] has as its system Mus musculus. Description: Inhibition of beta amyloid peptide in Tg2576 mouse brain at 30 umol/kg, po after 3 hrs. The format is functional. The gist of the method:
as §1

In data set [3] the test system is Mus musculus. Description: Inhibition of beta amyloid peptide in Tg2576 mouse plasma at 30 umol/kg, po after 3 hrs. The format is functional. The gist of the method: as §1
Data set [4] in a line: Drug level in Tg2576 mouse brain at 30 umol/kg, po after 3 hrs. As to conditions: read-out: Drug uptake. The format is ADME, organism-based. The gist of the method: as §1
In data set [5] the test system is Mus musculus. Description: Inhibition of beta amyloid peptide in po dosed Tg2576 mouse plasma after 3 hrs. It is filed as functional. The gist of the method: (§2)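 Tg2576 mice dosed orally; brain and plasma Aβ measured 3 h after dosing; ED50 derived from dose-dependent Aβ reduction.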
For data set [6], the species on record is Mus musculus. Briefly: Reduction of beta amyloid peptide in Tg2576 mouse plasma after 12 hrs. The format is functional, organism-based.
For data set [7], the species on record is Mus musculus. Briefly: Increase in beta amyloid peptide in Tg2576 mouse plasma after 24 hrs. The format is functional.
Data set [8] relates to Mus musculus. Briefly: Inhibition of beta amyloid peptide in Tg2576 mouse brain at 30 umol/kg, po qd after 1 day. It is filed as functional. On the set-up: scale not given: the % may be the effect or the level left. The gist of the method: (§3)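 Tg2576 mice dosed orally at 4 or 30 µmol/kg, once daily for 1 or 14 days or twice daily (30 µmol/kg); brain Aβ inhibition measured.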

For data set [9], the system named is Mus musculus. Briefly: Inhibition of beta amyloid peptide in Tg2576 mouse brain at 4 umol/kg, po qd after 1 day. It is filed as functional. On the set-up: scale not given: the % may be the effect or the level left. The gist of the method: as §3
Data set [10] in a line: Terminal half life in Sprague-Dawley rat at 2.3 umol/kg, iv. The format is ADME, organism-based. As to conditions: in vivo.
The species entered for another data set is Homo sapiens. Briefly: Ratio of IC50 for Notch processing to IC50 for amyloid beta processing.
Data set [11] can be described thus: Clearance in Sprague-Dawley rat at 2.3 umol/kg, iv. The format is ADME, organism-based. As to conditions: in vivo.
For data set [12], the system named is Mus musculus. Description: Inhibition of beta amyloid peptide in Tg2576 mouse brain at 30 umol/kg, po bid after 14 days. On the set-up: scale not given: the % may be the effect or the level left. The format is functional. The gist of the method: as §3
Data set [13] deals with Mus musculus. Description: Inhibition of beta amyloid peptide in Tg2576 mouse brain at 4 umol/kg, po qd after 14 days. The format is functional. On the set-up: scale not given: the % may be the effect or the level left. The gist of the method:
as §3

Data set [14] has as its system Mus musculus. Briefly: Inhibition of beta amyloid peptide in po dosed Tg2576 mouse brain after 3 hrs. The format is functional, organism-based. The gist of the method:
as §2

Data set [15] has as its system Mus musculus. Briefly: Toxicity in Tg2576 mouse at 30 umol/kg, po bid after 10 days. It is filed as organism-based. As to conditions: in vivo, 240 h. The gist of the method: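 Tg2576 mice dosed orally at 30 µmol/kg twice daily; clinical signs, body weight and mortality monitored; intestinal histopathology assessed.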
A short description of data set [16]: Inhibition of human Cytochrome P450. It is filed as ADME. The gist of the method: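 Inhibition of human CYPs measured in vitro as IC50.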
The species named for data set [17] is Mus musculus. Briefly: Reduction of beta amyloid peptide in Tg2576 mouse brain after 12 hrs. The format is functional, organism-based.
A short description of data set [18]: Oral bioavailability in Sprague-Dawley rat at 35 umol/kg. The format is ADME, organism-based. As to conditions: in vivo. The gist of the method: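 Rats dosed orally with a PEG-400 suspension at 35 µmol/kg; bioavailability from plasma exposure.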
Data set [19] has as its system Mus musculus. Description: Inhibition of beta amyloid peptide in Tg2576 mouse brain at 30 umol/kg, po, qd after 14 days. It is filed as functional. The arrangement: scale not given: the % may be the effect or the level left. The gist of the method: as §3

Structures are written as SMILES. The source made the active and inactive calls. No cut-off for these calls is given here. Some results are limits rather than exact numbers.

In general, IC50 refers to the concentration that gives 50% inhibition. For `CC(C)C[C@H](NC(=O)Cc1cccs1)C(=O)NC1C(=O)N(C)N=Cc2ccccc21` (some centres undefined), the IC50 on Gamma-secretase turned out to be 1.9 nM.
One may read the inhibition in vivo as the change of the read-out against control, counted positive when it falls. Regarding `C[C@H](NC(=O)Cc1cc(F)cc(F)c1)C(=O)NC1C(=O)N(C)N=Cc2ccccc21` (some centres undefined), the concentration at 3 h in [1] was 199 nM; in data set [4] it was 12 nM. Moreover, at Gamma-secretase, the IC50 stood at 6 nM. The inhibition in vivo at 30 µmol/kg in the data set with Mus musculus [2] amounted to 54%; with Mus musculus [3], 75%.
For the compound `C[C@H](NC(=O)[C@@H](O)c1cc(F)cc(F)c1)C(=O)NC1C(=O)N(C)N=Cc2ccccc21` (some centres undefined), the IC50 on Gamma-secretase came out at 0.2 nM.
Same read-out and setting: for `C[C@H](NC(=O)Cc1cccc(Cl)c1)C(=O)NC1C(=O)N(C)N=Cc2ccccc21` (some centres undefined) the value was 10 nM; for `CC1=NN(C)C(=O)C(NC(=O)[C@H](C)NC(=O)Cc2ccoc2)c2ccccc21` (some centres undefined), 2 nM.
The same measure, in the same setting: for `CC1=NN(C)C(=O)C(NC(=O)[C@H](C)NC(=O)Cc2cc(F)cc(F)c2)c2ccccc21` (some centres undefined) the value was 1.3 nM; for `C[C@H](NC(=O)Cc1ccco1)C(=O)NC1C(=O)N(C)N=Cc2ccccc21` (some centres undefined), 24 nM; for `C[C@H](NC(=O)Cc1ccc(F)cc1)C(=O)NC1C(=O)N(C)N=Cc2ccccc21` (some centres undefined), 59 nM.
On the same count and under the same terms, next, `C[C@H](NC(=O)Cc1cccnc1)C(=O)NC1C(=O)N(C)N=Cc2ccccc21` (some centres undefined): 162 nM.
In the case of `CC(C)C[C@H](NC(=O)[C@H](O)c1ccccc1)C(=O)NC1C(=O)N(C)N=Cc2ccccc21` (some centres undefined), the IC50 on Gamma-secretase was 56 nM.
The term ED50 denotes the dose at which the effect has come halfway, by size or by number of responders. In the case of `C[C@H](NC(=O)Cc1cc(F)cc(F)c1)C(=O)NC1C(=O)N(C)NCc2ccccc21` (some centres undefined), the concentration at 3 h in data set [1] was 205 nM; in [4], 6 nM. In the data set on Mus musculus [5], this compound showed an ED50 of 5 µmol/kg. Also, on Gamma-secretase, the IC50 came to 9 nM. Further, the inhibition in vivo at 30 µmol/kg in the data set with Mus musculus [2] came to 51%; with Mus musculus [3], 80%.
With `C[C@H](NC(=O)Cc1cccc(F)c1)C(=O)NC1C(=O)N(C)N=Cc2ccccc21` (some centres undefined), the IC50 on Gamma-secretase was determined as 8 nM.
In the case of `C[C@H](NC(=O)Cc1ccsc1)C(=O)NC1C(=O)N(C)N=Cc2ccccc21` (some centres undefined), the IC50 at Gamma-secretase is 1 nM.
By half-life is commonly meant how long it takes for the measured level to halve. What is called clearance is the volume of plasma or blood freed of the substance per unit of time. As usually defined, the bioavailability is dose-corrected exposure relative to a reference, in per cent. Consider `C[C@H](NC(=O)[C@@H](O)c1cc(F)cc(F)c1)C(=O)N[C@@H]1C(=O)N(C)N=Cc2ccccc21`, for which the result in the data set listed under Mus musculus [6], in the data set on Mus musculus [14] and in the data set filed under Mus musculus [17] was Active. Moreover, the Activity in the data set listed under Mus musculus [7] is 60%; in the data set with Mus musculus [8], 83%; in the data set with Mus musculus [9], 25%; with Mus musculus [12], 98%; in the data set with Mus musculus [13], 38%; in the data set on Mus musculus [15], “Toxic”. In the data set with Mus musculus [19], the Activity was 89%. Moreover, the concentration at 3 h in [1] came to 1960 nM; in [4] it was 133 nM. For the same compound, the half-life in data set [10] was 276 min. Further, the Ratio IC50 in the data set listed under Homo sapiens was determined as 0.5. Also, in data set [11], the clearance turned out to be 5.2 mL/min/kg. Also, the IC50 on Gamma-secretase is 0.3 nM; in data set [16], over 100 µM. The inhibition in vivo at 30 µmol/kg in the data set with Mus musculus [2] was 90%; with Mus musculus [3], 88%. This compound came in with a bioavailability in data set [18] of 31%.
For `C[C@H](NC(=O)CC1CCCCC1)C(=O)NC1C(=O)N(C)N=Cc2ccccc21` (some centres undefined), the IC50 on Gamma-secretase turned out to be 43 nM.
On the same count and under the same terms, next, `CC(C)C[C@H](NC(=O)[C@@H](O)c1ccccc1)C(=O)NC1C(=O)N(C)N=Cc2ccccc21` (some centres undefined): 0.4 nM.
`C[C@H](NC(=O)C(=O)c1cc(F)cc(F)c1)C(=O)NC1C(=O)N(C)N=Cc2ccccc21` (some centres undefined): the results for the concentration at 3 h in data set [1] and in data set [4] were 2090 nM and 280 nM, respectively. For the same compound, the IC50 on Gamma-secretase is 1 nM. Further, the inhibition in vivo at 30 µmol/kg came out at 92% in the data set with Mus musculus [2] and 98% in the data set with Mus musculus [3].
`CC(C)C[C@H](NC(=O)Cc1cc(F)cc(F)c1)C(=O)NC1C(=O)N(C)N=Cc2ccccc21` (some centres undefined): the IC50 at Gamma-secretase amounted to 0.5 nM.
Still for that read-out and setting: for `CC(C)C[C@H](NC(=O)Cc1cccc(F)c1)C(=O)NC1C(=O)N(C)N=Cc2ccccc21` (some centres undefined) the value was 2 nM; for `C[C@H](NC(=O)Cc1ccc2ccccc2c1)C(=O)NC1C(=O)N(C)N=Cc2ccccc21` (some centres undefined), 269 nM.
Still for that read-out and setting: for `CC(C)C[C@H](NC(=O)Cc1ccsc1)C(=O)NC1C(=O)N(C)N=Cc2ccccc21` (some centres undefined) the value was 0.7 nM.
In the case of `C[C@H](NC(=O)Cc1cccs1)C(=O)NC1C(=O)N(C)N=Cc2ccccc21` (some centres undefined), the IC50 on Gamma-secretase was determined as 3 nM.
For the compound `CC(C)C[C@H](NC(=O)Cc1ccccc1F)C(=O)NC1C(=O)N(C)N=Cc2ccccc21` (some centres undefined), the IC50 at Gamma-secretase came to 22 nM.
With `C[C@H](NC(=O)[C@H](O)c1cc(F)cc(F)c1)C(=O)N[C@H]1C(=O)N(C)N=Cc2ccccc21`, the IC50 on Gamma-secretase is 750 nM.
Still for that read-out and setting: for `CC(C)N1N=Cc2ccccc2C(NC(=O)[C@H](C)NC(=O)Cc2cc(F)cc(F)c2)C1=O` (some centres undefined) the value was 4 nM; for `CC(C)C[C@H](NC(=O)CC1CCCCC1)C(=O)NC1C(=O)N(C)N=Cc2ccccc21` (some centres undefined), 14 nM.
Turning to `C[C@H](NC(=O)[C@@H](O)c1cc(F)cc(F)c1)C(=O)N[C@H]1C(=O)N(C)N=Cc2ccccc21`, the results for the concentration at 3 h in data set [1] and in data set [4] were 546 nM and 72 nM, respectively. The IC50 on Gamma-secretase was 30 nM. For the same compound, in the data set with Mus musculus [2], the inhibition in vivo at 30 µmol/kg was 29%.
For `C[C@H](NC(=O)[C@H](O)c1cc(F)cc(F)c1)C(=O)N[C@@H]1C(=O)N(C)N=Cc2ccccc21`, the results for the concentration at 3 h in data set [1] and in [4] were 2750 nM and 202 nM, respectively. Further, in the data set on Mus musculus [14], the result was Active. Moreover, the IC50 at Gamma-secretase was 10 nM. In addition, the inhibition in vivo at 30 µmol/kg in the data set with Mus musculus [2] was found to be 91%; with Mus musculus [3], 86%.
In the case of `CC(C)C[C@H](NC(=O)Cc1ccc(F)cc1)C(=O)NC1C(=O)N(C)N=Cc2ccccc21` (some centres undefined), the IC50 on Gamma-secretase came to 14 nM.

These data come from ChEMBL document CHEMBL1139985, “Discovery of (S)-2-((S)-2-(3,5-difluorophenyl)-2-hydroxyacetamido)-N-((S,Z)-3-methyl-4-oxo-4,5-dihydro-3H-benzo[d][1,2]diazepin-5-yl)propanamide (BMS-433796): a gamma-secretase inhibitor with Abeta lowering activity in a transgenic mouse model of Alzheimer's disease” (Bioorg Med Chem Lett, 2007).
